ChEMBL document CHEMBL1811799, “Jatrophane diterpenes from Euphorbia esula as antiproliferative agents and potent chemosensitizers to overcome multidrug resistance” (J Nat Prod, 2011)

Legend:
HeLa [1] = experiment: Antiproliferative activity against human HeLa cells assessed as growth inhibition at 10 ug/mL after 72 hrs by MTT assay; format: functional; conditions: read-out: GI
Outline: (§1)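 MTT assay on human HeLa, Ishikawa and MCF7 cells seeded at 5000/well and left to attach overnight. Medium was then replaced with medium containing test substances (DMSO stocks, final DMSO up to 0.3%). After 72 h, MTT was added for 4 h, formazan was dissolved in DMSO and absorbance read at 545 nm. Untreated cells served as negative control and cisplatin as positive control. Two plates were run, each with at least five parallel wells.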

Ishikawa [2] = experiment: Antiproliferative activity against human Ishikawa cells assessed as growth inhibition at 10 ug/mL after 72 hrs by MTT assay; format: functional; conditions: read-out: GI; outline: as §1
MCF7 [3] = experiment: Antiproliferative activity against human MCF7 cells assessed as growth inhibition at 10 ug/mL after 72 hrs by MTT assay; format: functional; conditions: MCF7, 72 h, read-out: GI; outline: as §1
HeLa [4] = experiment: Antiproliferative activity against human HeLa cells assessed as growth inhibition at 30 ug/mL after 72 hrs by MTT assay; format: functional; conditions: read-out: GI; outline: as §1
Ishikawa [5] = experiment: Antiproliferative activity against human Ishikawa cells assessed as growth inhibition at 30 ug/mL after 72 hrs by MTT assay; format: functional; conditions: read-out: GI; outline: as §1
MCF7 [6] = experiment: Antiproliferative activity against human MCF7 cells assessed as growth inhibition at 30 ug/mL after 72 hrs by MTT assay; format: functional; conditions: MCF7, 72 h, read-out: GI; outline: as §1
[7] = molecular target: T1, ATP-dependent translocase ABCB1 (Homo sapiens, UniProt P08183); experiment: Inhibition of MDR1-mediated rhodamine 123 uptake expressed in mouse L5178Y cells transfected with pHa MDR1/A assessed as fluorescence activity ratio at 4 ug/mL by flow cytometry relative to untreated control; format: cell-based
T1 sequence (P08183 whole entry): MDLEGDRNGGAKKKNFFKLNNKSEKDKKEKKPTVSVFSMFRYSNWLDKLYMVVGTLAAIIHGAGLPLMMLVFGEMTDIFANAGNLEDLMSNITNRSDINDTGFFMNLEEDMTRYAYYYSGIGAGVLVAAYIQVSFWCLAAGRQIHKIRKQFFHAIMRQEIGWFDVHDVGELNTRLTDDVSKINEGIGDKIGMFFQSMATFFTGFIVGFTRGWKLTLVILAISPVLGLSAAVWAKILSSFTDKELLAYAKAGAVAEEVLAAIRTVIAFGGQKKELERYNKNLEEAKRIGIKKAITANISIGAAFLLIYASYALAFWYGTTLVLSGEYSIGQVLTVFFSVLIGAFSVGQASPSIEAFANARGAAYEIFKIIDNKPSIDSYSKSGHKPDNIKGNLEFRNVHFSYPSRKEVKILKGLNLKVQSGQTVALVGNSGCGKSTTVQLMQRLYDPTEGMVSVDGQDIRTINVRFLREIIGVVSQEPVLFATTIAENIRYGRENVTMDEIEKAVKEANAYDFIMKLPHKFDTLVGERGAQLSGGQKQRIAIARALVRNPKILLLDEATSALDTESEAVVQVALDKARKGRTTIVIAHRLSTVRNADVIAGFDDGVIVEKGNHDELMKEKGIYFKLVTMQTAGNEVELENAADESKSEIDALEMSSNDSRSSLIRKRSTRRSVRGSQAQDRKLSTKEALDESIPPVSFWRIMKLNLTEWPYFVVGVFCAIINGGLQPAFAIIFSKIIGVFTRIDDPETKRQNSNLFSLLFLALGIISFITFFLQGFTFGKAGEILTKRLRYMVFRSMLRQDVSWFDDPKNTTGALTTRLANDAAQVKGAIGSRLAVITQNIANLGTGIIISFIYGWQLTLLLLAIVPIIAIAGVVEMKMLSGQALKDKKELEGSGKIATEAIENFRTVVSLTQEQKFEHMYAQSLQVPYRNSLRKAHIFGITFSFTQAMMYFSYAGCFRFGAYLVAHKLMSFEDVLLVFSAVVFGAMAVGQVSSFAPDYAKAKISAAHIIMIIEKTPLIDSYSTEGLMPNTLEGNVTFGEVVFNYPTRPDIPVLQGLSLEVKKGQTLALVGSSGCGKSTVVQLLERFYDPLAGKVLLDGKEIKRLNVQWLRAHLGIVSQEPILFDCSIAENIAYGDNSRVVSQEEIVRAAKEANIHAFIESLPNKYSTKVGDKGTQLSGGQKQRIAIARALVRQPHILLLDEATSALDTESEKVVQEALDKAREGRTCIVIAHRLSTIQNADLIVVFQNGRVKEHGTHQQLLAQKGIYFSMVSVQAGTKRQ
Outline: (§2)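 Mouse L5178 lymphoma cells transfected with pHa MDR1/A retrovirus were kept under 60 ng/mL colchicine, alongside L5178Y parent cells, in McCoy's 5A medium with 10% horse serum. Cells at 2×10^6/mL in serum-free medium were preincubated with compound (4.0 or 40.0 μg/mL, in DMSO) for 10 min at room temperature. Rhodamine 123 was then added (5.2 μM final) for 20 min at 37 °C, and cells were washed and measured by flow cytometry. R compares treated versus untreated MDR cells relative to parental cells. Verapamil served as positive control.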

[8] = molecular target: T1, ATP-dependent translocase ABCB1; experiment: Inhibition of MDR1-mediated rhodamine 123 uptake expressed in mouse L5178Y cells transfected with pHa MDR1/A assessed as fluorescence activity ratio at 40 ug/mL by flow cytometry relative to untreated control; format: cell-based; outline: as §2

Row | Compound | Ratio [7] | Ratio [8] | inhibition of growth at 10 µg/mL (HeLa [1]) | inhibition of growth at 10 µg/mL (Ishikawa [2]) | inhibition of growth at 10 µg/mL (MCF7 [3]) | inhibition of growth at 30 µg/mL (HeLa [4]) | inhibition of growth at 30 µg/mL (Ishikawa [5]) | inhibition of growth at 30 µg/mL (MCF7 [6])
1 | C=C1[C@H](OC(=O)C(C)C)C[C@@H](OC(=O)c2cccnc2)C(C)(C)/C=C/[C@@H](C)C(=O)[C@@]2(OC(C)=O)C[C@H](C)[C@H](OC(C)=O)[C@@H]2[C@H]1OC(C)=O | 16.6 | 119.9 | 18.3% | 5.9% | 18.5% | 4.5% | 16.4% | 14.4%
2 | C=C1[C@H](OC(C)=O)CC(=O)C(C)(C)/C=C/[C@@H](C)C(=O)[C@@]2(OC(C)=O)C[C@@](C)(OC(C)=O)[C@H](OC(C)=O)[C@@H]2[C@H]1OC(C)=O [ESULATIN B] | 2.6 | 7.8 | 17.3% | 11.6% | 29.9% | 36.3% | 35% | 43.3%
3 | C=C1[C@H](OC(=O)C(C)C)[C@@H](OC(C)=O)[C@@H](OC(C)=O)C(C)(C)/C=C/[C@@H](C)C(=O)[C@@]2(OC(C)=O)C[C@@](C)(OC(C)=O)[C@H](OC(C)=O)[C@@H]2[C@H]1OC(C)=O | 5.5 | 14.8 | 2.9% | 21.4% | 8.7% | 10.9% | 17.1% | 23.3%
4 | C=C1[C@H](OC(=O)C(C)C)[C@@H](OC(C)=O)[C@@H](OC(C)=O)C(C)(C)[C@@H]2O[C@](O)([C@H](C)[C@@H]2OC(C)=O)[C@@]2(OC(C)=O)C[C@@](C)(OC(C)=O)[C@H](OC(C)=O)[C@@H]2[C@H]1OC(C)=O | 1.4 | 1 | 10.6% | 12% | 9.8% | 17.8% | 17.7% | 11.4%
5 | CC(=O)O[C@H]1[C@H]2OC(=O)CC[C@](O)([C@@H]1OC(=O)C(C)C)[C@H](OC(C)=O)[C@H]1[C@@H](OC(C)=O)[C@](C)(OC(C)=O)C[C@]1(OC(C)=O)C(=O)[C@H](C)[C@H]1O[C@@H]1C2(C)C | 5.9 | 17.5 | 5.3% | 31.5% | 24.8% | 20.8% | 33% | 29.2%
6 | C=C1/C=C\C(=O)C(C)(C)/C=C/[C@@H](C)C(=O)[C@@]2(OC(C)=O)C[C@@](C)(OC(C)=O)[C@H](OC(C)=O)[C@@H]2[C@H]1OC(C)=O [ESULATIN E] | – | – | 19.5% | 35.6% | 30.4% | 58.1% | 54.1% | 61.4%
7 | C=C1[C@H](OC(=O)C(C)C)CC(=O)C(C)(C)/C=C/[C@@H](C)C(=O)[C@@]2(OC(C)=O)C[C@H](C)[C@H](OC(C)=O)[C@@H]2[C@H]1OC(C)=O | 24.9 | 52.5 | 19.1% | 18.4% | 46.8% | 64.5% | 98.4% | 81.4%

The next lines start with results.

Row | Ratio [7] | Ratio [8] | Compound | inhibition of growth at 10 µg/mL (HeLa [1]) | inhibition of growth at 10 µg/mL (Ishikawa [2]) | inhibition of growth at 10 µg/mL (MCF7 [3]) | inhibition of growth at 30 µg/mL (HeLa [4]) | inhibition of growth at 30 µg/mL (Ishikawa [5]) | inhibition of growth at 30 µg/mL (MCF7 [6])
8 | 3.9 | 19.9 | C=C1[C@H](OC(C)=O)CC(=O)C(C)(C)/C=C/[C@@H](C)C(=O)[C@@]2(OC(C)=O)C[C@@](C)(OC(=O)c3ccccc3)[C@H](OC(C)=O)[C@@H]2[C@H]1OC(C)=O [ESULATIN I] | 15.4% | 8% | 12.7% | 23.8% | 29.4% | 60.1%
9 | 1.7 | 2.3 | C=C1[C@H](OC(C)=O)C[C@@H](OC(=O)c2cccnc2)C(C)(C)/C=C/[C@@H](C)C(=O)[C@@]2(OC(C)=O)C[C@@](C)(OC(C)=O)[C@H](OC(C)=O)[C@@H]2[C@H]1OC(C)=O | 13.9% | 8.1% | 20.3% | 17.9% | 13.9% | 36.3%
10 | 7.2 | 19.8 | C=C1[C@H](OC(C)=O)C[C@@H](OC(=O)c2cccnc2)C(C)(C)/C=C/[C@@H](C)C(=O)[C@@]2(OC(C)=O)C[C@@](C)(OC(=O)c3cccnc3)[C@H](OC(C)=O)[C@@H]2[C@H]1OC(C)=O [ESULATIN K] | 0.5% | 7.5% | 1.3% | 0.6% | 0.1% | 21.3%
11 | 4.6 | 15.2 | C=C1[C@H](OC(C)=O)C[C@@H](OC(C)=O)C(C)(C)/C=C/[C@@H](C)C(=O)[C@@]2(OC(C)=O)C[C@@](C)(OC(C)=O)[C@H](OC(C)=O)[C@@H]2[C@H]1OC(C)=O [ESULATIN D] | 11.4% | 29.4% | 9.5% | 26.7% | 29.9% | 13.5%
12 | 23.8 | 36.4 | C=C1[C@H](OC(=O)C(C)C)C[C@@H](OC(=O)c2cccnc2)C(C)(C)/C=C/[C@@H](C)C(=O)[C@@]2(OC(C)=O)C[C@@](C)(OC(C)=O)[C@H](OC(C)=O)[C@@H]2[C@H]1OC(C)=O | 6.4% | 17.5% | 3.6% | 1.1% | 26.6% | 16.7%
13 | 1.9 | 12.3 | C=C1[C@H](OC(C)=O)C[C@@H](OC(=O)c2cccnc2)[C@](C)(OC(C)=O)C/C=C/[C@@H](C)C(=O)[C@@]2(OC(C)=O)C[C@@](C)(OC(=O)c3cccnc3)[C@H](OC(C)=O)[C@@H]2[C@H]1OC(C)=O [EUPHOSALICIN] | 14.5% | 0.9% | 6.3% | 18.1% | 7.6% | 20%
